The values below come from ChEMBL document CHEMBL3872222, “Synthesis of novel curcuminoids accommodating a central β-enaminone motif and their impact on cell growth and oxidative stress” (Eur J Med Chem, 2016).

Data set [1] is described as follows: Solubility of the compound in serum-free DMEM assessed as compound concentration required for crystal formation measured after 1 day by microscopic analysis. The class given is physicochemical. As to conditions: 24 h. The method, boiled down:
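Compound at 0, 0.5, 1, 5, 10, 25 and 50 μM in serum-free DMEM incubated 1 day at 37 °C, 10% CO2, then examined for crystal formation.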

For data set [2], the system named is Caco-2. The data set can be described thus: Effect on oxidative stress in undifferentiated human Caco2 cells assessed as intracellular ROS level at 10 uM after overnight incubation by DCFH-DA staining based fluorescence assay relative to control. The class given is functional. The gist of the method:
(§1)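 Cells grown in DMEM+glutamax, 1% NEAA, 1% P/S, 10% FBS; seeded 20000/well, treated at confluency overnight in serum-free medium, DMSO under 0.1% final. Loaded with 20 μM DCFH-DA 30 min at 37 °C, 10% CO2; washed, phenol red-free medium 1 h, then serum-free medium; fluorescence ex 485/em 535 nm. Percent of untreated; two-tailed unequal-variance t-test, n≥6.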

Data set [3] in a line: Antioxidant activity assessed as inhibition of DPPH radical activity at 1 uM measured after 30 mins under dark conditions by spectrophotometric analysis relative to control. Type of data set: functional.
The test system of data set [4] is EA.hy 926. The data set can be described thus: Effect on oxidative stress in human EAhy926 cells assessed as intracellular ROS level at 10 uM after overnight incubation by DCFH-DA staining based fluorescence assay relative to control. Type of data set: functional. The method, boiled down:
as §1

For data set [5], the system named is CHO. The experiment in a line: Effect on oxidative stress in CHO cells assessed as intracellular ROS level at 10 uM after overnight incubation by DCFH-DA staining based fluorescence assay relative to control. The class given is functional, Cricetulus griseus. The method, boiled down: as §1
Data set [6] can be described thus: Growth inhibition of undifferentiated human Caco2 cells assessed as mitochondrial activity measured after 72 hrs by MTT assay. The class given is functional, cell-based. As to conditions: Caco-2, 72 h. The method, boiled down:
(§2)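 Seeded 20000 cells/well in DMEM+glutamax, NEAA, P/S, FBS; after 1 day treated 1, 5, 10, 25 μM in serum-free medium (DMSO under 0.1%) for 3 days. MTT (5 mg/ml in PBS) 2 h at 37 °C, 10% CO2 in dark; formazan dissolved in DMSO, absorbance 570 nm; triplicate; IC50 derived.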

A short description of data set [7]: Growth inhibition of undifferentiated human Caco2 cells measured after 72 hrs by SRB assay. Type of data set: functional, cell-based. As to conditions: Caco-2, 72 h. The gist of the method: (§3)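 20000 cells/well treated after 1 day at 1, 5, 10, 25 μM, serum-free, for 3 days. Fixed with 50% TCA 1 h at 4 °C, stained 30 min with 0.4% sulforhodamine B in 1% acetic acid, rinsed with 1% acetic acid, dye dissolved in 10 mM Tris, absorbance 490 nm; triplicate; IC50 derived.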

Data set [8] in a line: Growth inhibition of human EAhy926 cells assessed as mitochondrial activity measured after 72 hrs by MTT assay. The class given is cell-based. As to conditions: EA.hy 926, 72 h. The gist of the method: as §2
For data set [9], the system named is CHO. The experiment in a line: Effect on oxidative stress in CHO cells assessed as intracellular ROS level at 1 uM after overnight incubation by DCFH-DA staining based fluorescence assay relative to control. Type of data set: functional, Cricetulus griseus. The method, boiled down:
as §1

Data set [10] relates to Caco-2. The data set can be described thus: Effect on oxidative stress in undifferentiated human Caco2 cells assessed as intracellular ROS level at 1 uM after overnight incubation by DCFH-DA staining based fluorescence assay relative to control. The class given is functional. The gist of the method:
as §1

Data set [11] in a line: Growth inhibition of CHOK1 cells measured after 72 hrs by SRB assay. The class given is functional, cell-based. As to conditions: Cricetulus griseus, CHO-K1, 72 h. The method, boiled down:
as §3

Data set [12] in a line: Growth inhibition of CHOK1 cells assessed as mitochondrial activity measured after 72 hrs by MTT assay. The class given is functional, cell-based. As to conditions: Cricetulus griseus, CHO-K1, 72 h. The method, boiled down: as §2
The nature of data set [13]: Growth inhibition of human HT-29 cells measured after 72 hrs by SRB assay. The class given is functional, cell-based. As to conditions: HT-29, 72 h. The gist of the method: as §3
For data set [14], the system named is EA.hy 926. The experiment in a line: Effect on oxidative stress in human EAhy926 cells assessed as intracellular ROS level at 1 uM after overnight incubation by DCFH-DA staining based fluorescence assay relative to control. Type of data set: functional. The method, boiled down:
as §1

Data set [15] in a line: Growth inhibition of differentiated human Caco2 cells assessed as mitochondrial activity measured after 72 hrs by MTT assay. The class given is cell-based. As to conditions: Caco-2, 72 h. The method, boiled down:
as §2

A short description of data set [16]: Antioxidant activity assessed as trolox equivalent of ferric ion reducing activity using Fe3+-TPTZ by measuring Fe2+-TPTZ formation after 4 mins by UV-vis spectrophotometry based FRAP assay. The class given is functional. The gist of the method: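 FRAP reagent: 300 mM acetate buffer, 10 mM TPTZ in ethanol and 20 mM FeCl3 (in dilute HCl) combined 10:1:1, TPTZ and iron freshly made. Sample mixed 1:9 with reagent; absorbance 593 nm after 4 min. Expressed as trolox equivalents per μM from slope of linear plot versus analog concentration.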

Data set [17] can be described thus: Growth inhibition of differentiated human Caco2 cells measured after 72 hrs by SRB assay. The class given is cell-based. As to conditions: Caco-2, 72 h. The method, boiled down:
as §3

Data set [18] has as its system HT-29. The experiment in a line: Effect on oxidative stress in human HT-29 cells assessed as intracellular ROS level at 1 uM after overnight incubation by DCFH-DA staining based fluorescence assay relative to control. The class given is functional. The gist of the method: as §1
Data set [19] concerns HT-29. The experiment in a line: Effect on oxidative stress in human HT-29 cells assessed as intracellular ROS level at 10 uM after overnight incubation by DCFH-DA staining based fluorescence assay relative to control. The class given is functional. The method, boiled down:
as §1

Data set [20] in a line: Growth inhibition of human HT-29 cells assessed as mitochondrial activity measured after 72 hrs by MTT assay. Type of data set: functional, cell-based. As to conditions: HT-29, 72 h. The method, boiled down:
as §2

Data set [21] can be described thus: Growth inhibition of human EAhy926 cells measured after 72 hrs by SRB assay. As to conditions: EA.hy 926, 72 h. Type of data set: cell-based. The gist of the method: as §3

Converted amounts (≈) assume the structure as drawn. Some results are limits rather than exact numbers.

As for `COc1cc(/C=C/C(=O)CC(=O)/C=C/c2ccc(OC(C)=O)c(OC)c2)ccc1OC(C)=O`, in [1], the solubility amounted to 0.5 µM (≈ 0.226 µg/mL). In addition, the Activity was 90% in [2]; 189% in data set [4]; 112% in data set [5]; 128% in [9]; 93% in data set [10]; 114% in data set [14]. Also, the Activity in data set [16] worked out at 0.03 µMequiv/µM; in data set [18], 79%; in data set [19], 76%. The inhibition in [3] was determined as 0%. Also, the 50% inhibitory concentration (IC50) in [6], in data set [7], in [8], in data set [11], in [12] and in data set [13] was above 25 µM throughout. Moreover, the IC50 in data set [15], in [17], in data set [20] and in data set [21] was above 25 µM throughout.

Turning to `COc1cc(/C=C/C(=O)/C=C(/C=C/c2ccc(O)c(OC)c2)NCC(C)C)ccc1O`, the solubility in data set [1] was determined as 25 µM (≈ 10.6 µg/mL). The Activity came to 74% in [2]; 100% in data set [4]; 118% in data set [5]; 104% in data set [9]; 91% in data set [10]; 83% in data set [14]. Moreover, the Activity in [16] worked out at 0.89 µMequiv/µM; in data set [18], 91%; in data set [19], 92%. The inhibition in data set [3] is 0.09%. Besides, the IC50 in data set [6] was above 25 µM; in data set [7], above 25 µM; in data set [8], above 25 µM; in data set [11] it was above 25 µM; in data set [12], above 25 µM; in [13], 24 µM. The 50% inhibitory concentration (IC50) in data set [15] was above 25 µM; in data set [17], above 25 µM; in data set [20], 24.5 µM; in data set [21], above 25 µM.

For `CC(C)CNC(=C\C(=O)/C=C/c1ccc(O)cc1)/C=C/c1ccc(O)cc1`, the solubility in [1] turned out to be 25 µM (≈ 9.09 µg/mL). Besides, the Activity in [2] was 82%; in [4], 119%; in data set [5] it was 97%; in [9] it was 109%; in [10], 100%; in data set [14], 100%. The Activity stood at 0.19 µMequiv/µM in [16], 77% in [18] and 75% in data set [19]. For the same compound, the inhibition in [3] came out at 0.02%. For the same compound, the IC50 in data set [6] was 23 µM; in [7] it was 18.5 µM; in data set [8], above 25 µM; in data set [11], 23.7 µM; in [12] it was 17.9 µM; in data set [13], 22.5 µM. Besides, the IC50 in data set [15] is above 25 µM; in [17] it was above 25 µM; in data set [20] it was 20.1 µM; in data set [21], above 25 µM.

Take `C=CCNC(=C\C(=O)/C=C/c1ccc(O)c(OC)c1)/C=C/c1ccc(O)c(OC)c1`: the solubility in [1] amounted to 25 µM (≈ 10.2 µg/mL). The Activity turned out to be 76% in data set [2]; 267% in [4]; 104% in data set [5]; 115% in data set [9]; 89% in [10]; 124% in data set [14]. The Activity in data set [16] was determined as 1.14 µMequiv/µM; in data set [18], 99%; in data set [19], 84%. The inhibition in data set [3] was found to be 0.1%. For the same compound, the IC50 is above 25 µM in data set [6]; above 25 µM in data set [7]; above 25 µM in data set [8]; above 25 µM in data set [11]; 7.4 µM in data set [12]; 24.6 µM in [13]. The IC50 in data set [15], in [17], in data set [20] and in data set [21] was above 25 µM each time.

Regarding `CCC(C)NC(=C\C(=O)/C=C/c1ccc(OC(C)=O)c(OC)c1)/C=C/c1ccc(OC(C)=O)c(OC)c1` (configuration not stated), the solubility in [1] was 5 µM (≈ 2.54 µg/mL). The Activity in data set [2] is on record as 86%; in [4], 105%; in data set [5] it was 92%; in data set [9] it was 88%; in data set [10], 95%; in data set [14] it was 68%. For the same compound, the Activity in data set [16] was 0 µMequiv/µM; in data set [18], 92%; in [19], 89%. Also, the inhibition in data set [3] was determined as 0%. Besides, the IC50 was above 25 µM in data set [6]; 24 µM in data set [7]; above 25 µM in [8]; above 25 µM in [11]; above 25 µM in data set [12]; above 25 µM in [13]. Further, the IC50 in [15], in [17], in data set [20] and in [21] was above 25 µM each time.

`CCCCNC(=C\C(=O)/C=C/c1ccc(O)c(OC)c1)/C=C/c1ccc(O)c(OC)c1`: the solubility in [1] is 5 µM (≈ 2.12 µg/mL). For the same compound, the Activity in data set [2] is 83%; in [4], 439%; in data set [5], 110%; in data set [9], 129%; in data set [10], 91%; in data set [14] it was 110%. In addition, the Activity in data set [16] turned out to be 1.29 µMequiv/µM; in data set [18], 99%; in [19], 98%. Also, the inhibition in [3] stood at 0.08%. The IC50 in [6] was above 25 µM; in data set [7] it was 23.8 µM; in [8], above 25 µM; in [11], 20.4 µM; in data set [12] it was 7 µM; in data set [13], 21.2 µM. In addition, the half-maximal inhibitory concentration (IC50) is above 25 µM in data set [15], above 25 µM in data set [17], 19.7 µM in [20] and above 25 µM in data set [21].

For the compound `O=C(/C=C/c1ccc(O)cc1)CC(=O)/C=C/c1ccc(O)cc1` [BISDEMETHOXYCURCUMIN], in [1], the solubility was 25 µM (≈ 7.71 µg/mL). In addition, the Activity in data set [2] is 83%; in [4] it was 103%; in data set [5] it was 105%; in [9], 101%; in data set [10], 98%; in data set [14], 92%. In addition, the Activity in [16] is 0.28 µMequiv/µM; in [18], 75%; in data set [19], 69%. The inhibition in data set [3] amounted to 0.02%. Moreover, the IC50 in data set [6], in data set [7], in [8], in data set [11], in [12] and in [13] was above 25 µM in each case. The IC50 in data set [15], in data set [17], in data set [20] and in data set [21] was above 25 µM each time.
